# Reference: ChEMBL document CHEMBL1156833, “The discovery of MK-0674, an orally bioavailable cathepsin K inhibitor” (Bioorg Med Chem Lett, 2010)
# Test system: not listed separately
# Assay: Half life in po dosed rabbit
# Format: ADME, organism-based, Oryctolagus cuniculus
# Details: in vivo
# Outline: (§1)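 Pharmacokinetics in rats, rabbits and rhesus monkeys after oral dosing in 1% methocel vehicle. Half-life and oral bioavailability were derived from the plasma profiles.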
row,half-life,SMILES
1,14 h,CC(C)(F)C[C@H](N[C@@H](c1ccc(-c2ccc([C@@H](O)C(F)F)cc2)cc1)C(F)(F)F)C(=O)NC1(C#N)CC1
2,8 h,CC(C)(F)C[C@H](N[C@@H](c1ccc(-c2ccc([C@H](O)C(F)F)cc2)cc1)C(F)(F)F)C(=O)NC1(C#N)CC1

# Test system: Rattus norvegicus
# Assay: Metabolic stability in rat at 25 mg/kg, po after up to 24 hrs
# Format: ADME, organism-based
# Parameters: dose 25 mg/kg, route oral
# Details: in vivo
row,Stability,SMILES
1,Stable,[2H][C@@](O)(c1ccc(-c2ccc([C@H](N[C@@H](CC(C)(C)F)C(=O)NC3(C#N)CC3)C(F)(F)F)cc2)cc1)C(F)F

# Target: Cathepsin K (Homo sapiens, UniProt P43235)
# Assay: Inhibition of humanized rabbit cathepsin K
# Details: not given
row,IC50,SMILES
1,0.4 nM,CC(C)(F)C[C@H](N[C@@H](c1ccc(-c2ccc([C@@H](O)C(F)F)cc2)cc1)C(F)(F)F)C(=O)NC1(C#N)CC1
2,0.4 nM,CC(C)(F)C[C@H](N[C@@H](c1ccc(-c2ccc([C@H](O)C(F)F)cc2)cc1)C(F)(F)F)C(=O)NC1(C#N)CC1

# Species on record: Homo sapiens
# Assay: Selectivity ratio of IC50 for human cathepsin S to IC50 for humanized rabbit cathepsin K
# Details: not given
row,Ratio IC50,SMILES
1,243,CC(C)(F)C[C@H](N[C@@H](c1ccc(-c2ccc([C@@H](O)C(F)F)cc2)cc1)C(F)(F)F)C(=O)NC1(C#N)CC1
2,197,CC(C)(F)C[C@H](N[C@@H](c1ccc(-c2ccc([C@H](O)C(F)F)cc2)cc1)C(F)(F)F)C(=O)NC1(C#N)CC1

# Test system: not listed separately
# Assay: Metabolic stability in rhesus monkey hepatocytes assessed as compound remaining
# Format: ADME, cell-based, Macaca mulatta, Hepatocyte
# Details: not given
row,Stability,SMILES
1,93%,CC(C)(F)C[C@H](N[C@@H](c1ccc(-c2ccc([C@@H](O)C(F)F)cc2)cc1)C(F)(F)F)C(=O)NC1(C#N)CC1
2,88%,CC(C)(F)C[C@H](N[C@@H](c1ccc(-c2ccc([C@H](O)C(F)F)cc2)cc1)C(F)(F)F)C(=O)NC1(C#N)CC1

# Test system: not listed separately
# Assay: Oral bioavailability in rabbit
# Format: ADME, organism-based, Oryctolagus cuniculus
# Details: in vivo
# Outline: as §1
row,bioavailability,SMILES
1,70%,CC(C)(F)C[C@H](N[C@@H](c1ccc(-c2ccc([C@@H](O)C(F)F)cc2)cc1)C(F)(F)F)C(=O)NC1(C#N)CC1
2,132%,CC(C)(F)C[C@H](N[C@@H](c1ccc(-c2ccc([C@H](O)C(F)F)cc2)cc1)C(F)(F)F)C(=O)NC1(C#N)CC1

# Test system: Hepatocyte
# Assay: Metabolic stability in rat hepatocytes assessed as compound remaining
# Format: ADME, cell-based
# Details: not given
row,Stability,SMILES
1,95%,CC(C)(F)C[C@H](N[C@@H](c1ccc(-c2ccc([C@@H](O)C(F)F)cc2)cc1)C(F)(F)F)C(=O)NC1(C#N)CC1
2,94%,CC(C)(F)C[C@H](N[C@@H](c1ccc(-c2ccc([C@H](O)C(F)F)cc2)cc1)C(F)(F)F)C(=O)NC1(C#N)CC1

# Test system: Rattus norvegicus
# Assay: Metabolic stability in rat assessed as conversion to (S)-N-(1-cyanocyclopropyl)-2-((S)-1-(4'-((R)-2,2-difluoro-1-hydroxyethyl)biphenyl-4-yl)-2,2,2-trifluoroethylamino)-4-fluoro-4-methylpentanamide at 25 mg/kg, po
# Format: ADME, organism-based
# Parameters: dose 25 mg/kg, route oral
# Details: in vivo
row,Stability,SMILES
1,Unstable,[2H][C@@](O)(c1ccc(-c2ccc([C@H](N[C@@H](CC(C)(C)F)C(=O)NC3(C#N)CC3)C(F)(F)F)cc2)cc1)C(F)F

# Species on record: Homo sapiens
# Assay: Selectivity ratio of IC50 for human cathepsin L to IC50 for humanized rabbit cathepsin K
# Details: not given
row,Ratio IC50,SMILES
1,11900,CC(C)(F)C[C@H](N[C@@H](c1ccc(-c2ccc([C@@H](O)C(F)F)cc2)cc1)C(F)(F)F)C(=O)NC1(C#N)CC1
2,14100,CC(C)(F)C[C@H](N[C@@H](c1ccc(-c2ccc([C@H](O)C(F)F)cc2)cc1)C(F)(F)F)C(=O)NC1(C#N)CC1

# Test system: Rattus norvegicus
# Assay: Metabolic stability in rat at 25 mg/kg, po and 5 mg/kg, iv up to 24 hrs
# Format: ADME, organism-based
# Details: in vivo
row,Stability,SMILES
1,Stable,[2H][C@@](O)(c1ccc(-c2ccc([C@H](N[C@@H](CC(C)(C)F)C(=O)NC3(C#N)CC3)C(F)(F)F)cc2)cc1)C(F)F

# Test system: not listed separately
# Assay: Decrease in bone resorption assessed as corrected bone resorption measured as ratio of bone resorption IC50 x humanized rabbit cathepsin K IC50 to rabbit cathepsin K IC50 equation
# Format: functional, tissue-based, Bone element
# Details: not given
row,IC50,SMILES
1,10 nM,CC(C)(F)C[C@H](N[C@@H](c1ccc(-c2ccc([C@@H](O)C(F)F)cc2)cc1)C(F)(F)F)C(=O)NC1(C#N)CC1
2,7 nM,CC(C)(F)C[C@H](N[C@@H](c1ccc(-c2ccc([C@H](O)C(F)F)cc2)cc1)C(F)(F)F)C(=O)NC1(C#N)CC1

# Test system: Canis familiaris
# Assay: Metabolic stability in dog at 25 mg/kg, po and 5 mg/kg, iv up to 24 hrs
# Format: ADME, organism-based, Canis lupus familiaris
# Details: in vivo
row,Stability,SMILES
1,Stable,[2H][C@@](O)(c1ccc(-c2ccc([C@H](N[C@@H](CC(C)(C)F)C(=O)NC3(C#N)CC3)C(F)(F)F)cc2)cc1)C(F)F

# Test system: not listed separately
# Assay: Oral bioavailability in rhesus monkey
# Format: ADME, organism-based, Macaca mulatta
# Details: in vivo
# Outline: as §1
row,bioavailability,SMILES
1,64%,CC(C)(F)C[C@H](N[C@@H](c1ccc(-c2ccc([C@@H](O)C(F)F)cc2)cc1)C(F)(F)F)C(=O)NC1(C#N)CC1
2,139%,CC(C)(F)C[C@H](N[C@@H](c1ccc(-c2ccc([C@H](O)C(F)F)cc2)cc1)C(F)(F)F)C(=O)NC1(C#N)CC1

# Test system: not listed separately
# Assay: Oral bioavailability in rat
# Format: ADME, organism-based
# Details: in vivo
# Outline: as §1
row,bioavailability,SMILES
1,122%,CC(C)(F)C[C@H](N[C@@H](c1ccc(-c2ccc([C@@H](O)C(F)F)cc2)cc1)C(F)(F)F)C(=O)NC1(C#N)CC1
2,86%,CC(C)(F)C[C@H](N[C@@H](c1ccc(-c2ccc([C@H](O)C(F)F)cc2)cc1)C(F)(F)F)C(=O)NC1(C#N)CC1

# Species on record: Homo sapiens
# Assay: Selectivity ratio of IC50 for human cathepsin B to IC50 for humanized rabbit cathepsin K
# Details: not given
row,Ratio IC50,SMILES
1,1160,CC(C)(F)C[C@H](N[C@@H](c1ccc(-c2ccc([C@@H](O)C(F)F)cc2)cc1)C(F)(F)F)C(=O)NC1(C#N)CC1
2,1470,CC(C)(F)C[C@H](N[C@@H](c1ccc(-c2ccc([C@H](O)C(F)F)cc2)cc1)C(F)(F)F)C(=O)NC1(C#N)CC1

# Test system: not listed separately
# Assay: Metabolic stability in rabbit hepatocytes assessed as compound remaining
# Format: ADME, cell-based, Oryctolagus cuniculus, Hepatocyte
# Details: not given
row,Stability,SMILES
1,93%,CC(C)(F)C[C@H](N[C@@H](c1ccc(-c2ccc([C@@H](O)C(F)F)cc2)cc1)C(F)(F)F)C(=O)NC1(C#N)CC1
2,70%,CC(C)(F)C[C@H](N[C@@H](c1ccc(-c2ccc([C@H](O)C(F)F)cc2)cc1)C(F)(F)F)C(=O)NC1(C#N)CC1

# Test system: not listed separately
# Assay: Half life in po dosed rat
# Format: ADME, organism-based
# Details: in vivo
# Outline: as §1
row,half-life,SMILES
1,7 h,CC(C)(F)C[C@H](N[C@@H](c1ccc(-c2ccc([C@@H](O)C(F)F)cc2)cc1)C(F)(F)F)C(=O)NC1(C#N)CC1
2,10 h,CC(C)(F)C[C@H](N[C@@H](c1ccc(-c2ccc([C@H](O)C(F)F)cc2)cc1)C(F)(F)F)C(=O)NC1(C#N)CC1

# Species on record: Homo sapiens
# Assay: Selectivity ratio of IC50 for human cathepsin F to IC50 for humanized rabbit cathepsin K
# Details: not given
row,Ratio IC50,SMILES
1,1460,CC(C)(F)C[C@H](N[C@@H](c1ccc(-c2ccc([C@@H](O)C(F)F)cc2)cc1)C(F)(F)F)C(=O)NC1(C#N)CC1
2,1600,CC(C)(F)C[C@H](N[C@@H](c1ccc(-c2ccc([C@H](O)C(F)F)cc2)cc1)C(F)(F)F)C(=O)NC1(C#N)CC1

# Test system: not listed separately
# Assay: Half life in po dosed rhesus monkey
# Format: ADME, organism-based, Macaca mulatta
# Details: in vivo
# Outline: as §1
row,half-life,SMILES
1,11 h,CC(C)(F)C[C@H](N[C@@H](c1ccc(-c2ccc([C@@H](O)C(F)F)cc2)cc1)C(F)(F)F)C(=O)NC1(C#N)CC1
2,6 h,CC(C)(F)C[C@H](N[C@@H](c1ccc(-c2ccc([C@H](O)C(F)F)cc2)cc1)C(F)(F)F)C(=O)NC1(C#N)CC1
